≈ marks a conversion by molar mass, not a printed value. Where “and” joins values, the source holds several entries; their conditions need not be identical. Equal entries are not always repeated. Calls of active or inactive are those of the source. No cut-off for these calls is given here.
Key:
Pseudomonas = assay: Evaluation of in vitro antimicrobial activity with an agar diffusion assay against Pseudomonas fluorescence; format: functional
Method in brief: (§1)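 Agar diffusion assay. A standard antibiotic was run to validate the assays, with data reproducible to ± 3 mm between assays.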

Bacillus subtilis = assay: Evaluation of in vitro antimicrobial activity with an agar diffusion assay against Bacillus subtilis; format: functional; method in brief: as §1
[1] = Evaluation of in vitro antimicrobial activity with an agar diffusion assay against Salmonella schottmuelleri; format: functional; method in brief: as §1
Micrococcus luteus = assay: Evaluation of in vitro antimicrobial activity with an agar diffusion assay against Micrococcus luteus; format: functional; method in brief: as §1
Pseudomonas aeruginosa [2] = assay: Evaluation of in vitro antimicrobial activity with an agar diffusion assay against Pseudomonas aeruginosa; format: functional; method in brief: as §1
L1210 [3] = assay: In vitro antileukemic (cytotoxic) activity against L1210 cells in suspension.; format: functional, Mus musculus; conditions: for IC50: Mus musculus, L1210, read-out: ID50 (the source's name)
Klebsiella pneumoniae [4] = assay: Evaluation of in vitro antimicrobial activity with an agar diffusion assay against Klebsiella pneumoniae; format: functional; method in brief: as §1
[5] = test system: Saccharomyces pastorianus; assay: Evaluation of in vitro antimicrobial activity with an agar diffusion assay against Saccharomyces pastorianus; format: functional; method in brief: as §1
Escherichia coli [6] = assay: Evaluation of in vitro antimicrobial activity with an agar diffusion assay against Escherichia coli; format: functional; method in brief: as §1
Penicillium oxalicum = assay: Evaluation of in vitro antimicrobial activity with an agar diffusion assay against Penicillium oxalicum; format: functional, pencillium oxalicum; method in brief: as §1
Proteus vulgaris [7] = assay: Evaluation of in vitro antimicrobial activity with an agar diffusion assay against Proteus vulgaris; format: functional; method in brief: as §1
Pseudomonas aeruginosa [8] = assay: Evaluation of in vitro antimicrobial activity with an agar diffusion assay against Pseudomonas aeruginosa; Inactive; format: functional, organism-based; method in brief: as §1
L1210 [9] = assay: In vitro evaluation of the antileukemic (cytotoxic) activity against L1210 cells in suspension; format: functional, Mus musculus
Staphylococcus aureus [10] = assay: In vitro evaluation of antimicrobial activity with microplate broth dilution assay against Staphylococcus aureus UC76; format: functional
Method in brief: (§2)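 Serial twofold dilutions prepared in modified brain heart infusion broth in microplate wells. Each well inoculated with standardized cell suspension to ~10^6 viable cells per mL of drug-supplemented medium. Plates incubated 37 °C for 20 h. MIC read as lowest concentration inhibiting visible growth.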

Shigella flexneri = assay: In vitro evaluation of antimicrobial activity with microplate broth dilution assay against Shigella flexneri UC143; format: functional; method in brief: as §2
Serratia marcescens = assay: In vitro evaluation of antimicrobial activity with microplate broth dilution assay against Serratia marcescens UC131; format: functional; method in brief: as §2
Providencia stuartii = assay: In vitro evaluation of antimicrobial activity with microplate broth dilution assay against Providencia stuartii UC6570; format: functional; method in brief: as §2
Proteus vulgaris [11] = assay: In vitro evaluation of antimicrobial activity with microplate broth dilution assay against Proteus vulgaris UC93; format: functional; method in brief: as §2
Klebsiella pneumoniae [12] = assay: In vitro evaluation of antimicrobial activity with microplate broth dilution assay against Klebsiella pneumoniae UC58; format: functional; method in brief: as §2
Pseudomonas aeruginosa [13] = assay: In vitro evaluation of antimicrobial activity with microplate broth dilution assay against Pseudomonas aeruginosa UC95; format: functional; method in brief: as §2
Proteus mirabilis = assay: In vitro evaluation of antimicrobial activity with microplate broth dilution assay against Proteus mirabilis UC6671; format: functional; method in brief: as §2
Salmonella typhi = assay: In vitro evaluation of antimicrobial activity with microplate broth dilution assay against Salmonella typhi UC215; format: functional, Salmonella enterica subsp. enterica serovar Typhi; conditions: Salmonella enterica
Method in brief: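 Twofold serial dilutions in modified brain heart infusion broth in microplate wells, each inoculated with standardized cell suspension to about 10^6 viable cells/mL final. Incubated 37 °C for 20 h. MIC read as the lowest concentration inhibiting visible growth.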

[14] = In vitro evaluation of antimicrobial activity with microplate broth dilution assay against Salmonella schottmuelleri UC126; format: functional; method in brief: as §2
Escherichia coli [15] = assay: In vitro evaluation of antimicrobial activity with microplate broth dilution assay against Escherichia coli UC45; format: functional; method in brief: as §2
Enterococcus faecalis [16] = assay: In vitro evaluation of antimicrobial activity with microplate broth dilution assay against Streptococcus faecalis UC694
Staphylococcus aureus [17] = assay: Evaluation of in vitro antimicrobial activity with an agar diffusion assay against Staphylococcus aureus; format: functional; method in brief: as §1
Enterococcus faecalis [18] = assay: In vitro evaluation of antimicrobial activity with microplate broth dilution assay against Streptococcus faecalis UC694; format: functional, streptococcus feacal; method in brief: as §2

## CC(=O)n1oc(=O)c2ccccc21
Pseudomonas
  Zone of inhibition: 31 mm
Bacillus subtilis
  Zone of inhibition: 24 mm
[1]
  Zone of inhibition: 20 mm
Micrococcus luteus
  Zone of inhibition: 18 mm
Pseudomonas aeruginosa [2]
  Zone of inhibition: 38 mm
L1210 [3]
  ID50: 3.4 µg/mL and 8.7 µg/mL
Klebsiella pneumoniae [4]
  Zone of inhibition: 20 mm
[5]
  Zone of inhibition: 21 mm
Escherichia coli [6]
  Zone of inhibition: 26 mm
Penicillium oxalicum
  Zone of inhibition: 49 mm
Proteus vulgaris [7]
  Zone of inhibition: 23 mm

## CNC(=O)n1oc(=O)c2ccccc21
Pseudomonas aeruginosa [2]
  Zone of inhibition: 24 mm
L1210 [3]
  ID50: 4.9 µg/mL and 14 µg/mL
Klebsiella pneumoniae [4]
  Zone of inhibition: 16 mm
Proteus vulgaris [7]
  Zone of inhibition: 19 mm

## CCCCCCCCCCCCCCCC(=O)OCn1oc(=O)c2ccccc21
Pseudomonas aeruginosa [8]
  Zone of inhibition: inactive

## O=C(CCCCCI)OCn1oc(=O)c2ccccc21
Pseudomonas
  Zone of inhibition: 23 mm
Bacillus subtilis
  Zone of inhibition: 15 mm
Pseudomonas aeruginosa [2]
  Zone of inhibition: 17 mm
L1210 [3]
  ID50: 19 µg/mL (≈ 48.8 µM)
Penicillium oxalicum
  Zone of inhibition: 26 mm
Proteus vulgaris [7]
  Zone of inhibition: 15 mm

## Cc1ccc(C(=O)OCn2oc(=O)c3ccccc32)cc1
Pseudomonas
  Zone of inhibition: 20 mm
Bacillus subtilis
  Zone of inhibition: 20 mm
[1]
  Zone of inhibition: 17 mm
L1210 [9]
  ID90: 17 µg/mL (≈ 60 µM)
Pseudomonas aeruginosa [2]
  Zone of inhibition: 22 mm
L1210 [3]
  IC50: 4.6 µg/mL (≈ 16.2 µM)
Klebsiella pneumoniae [4]
  Zone of inhibition: 21 mm
Escherichia coli [6]
  Zone of inhibition: 18 mm
Penicillium oxalicum
  Zone of inhibition: 24 mm
Proteus vulgaris [7]
  Zone of inhibition: 22 mm

## CNC(=O)OCn1oc(=O)c2ccccc21
Pseudomonas
  Zone of inhibition: 33 mm
Staphylococcus aureus [10]
  MIC: 62.5 µg/mL (≈ 281 µM)
Bacillus subtilis
  Zone of inhibition: 16 mm
[1]
  Zone of inhibition: 28 mm
L1210 [9]
  ID90: 8.6 µg/mL (≈ 38.7 µM)
Shigella flexneri
  MIC: 31.2 µg/mL (≈ 140 µM)
Serratia marcescens
  MIC: 3.9 µg/mL (≈ 17.6 µM)
Providencia stuartii
  MIC: 62.5 µg/mL (≈ 281 µM)
Proteus vulgaris [11]
  MIC: 15.6 µg/mL (≈ 70.2 µM)
Klebsiella pneumoniae [12]
  MIC: 62.5 µg/mL (≈ 281 µM)
Pseudomonas aeruginosa [13]
  MIC: 15.6 µg/mL (≈ 70.2 µM)
Proteus mirabilis
  MIC: 31.2 µg/mL (≈ 140 µM)
Micrococcus luteus
  Zone of inhibition: 33 mm
Pseudomonas aeruginosa [2]
  Zone of inhibition: 39 mm
L1210 [3]
  IC50: 3.5 µg/mL (≈ 15.8 µM)
Klebsiella pneumoniae [4]
  Zone of inhibition: 23 mm
Salmonella typhi
  MIC: 15.6 µg/mL (≈ 70.2 µM)
[14]
  MIC: 31.2 µg/mL (≈ 140 µM)
Escherichia coli [15]
  MIC: 31.2 µg/mL (≈ 140 µM)
Escherichia coli [6]
  Zone of inhibition: 30 mm
Penicillium oxalicum
  Zone of inhibition: 46 mm
Proteus vulgaris [7]
  Zone of inhibition: 32 mm

## O=C(NCCCCCI)n1oc(=O)c2ccccc21
Pseudomonas aeruginosa [8]
  Zone of inhibition: inactive
L1210 [3]
  ID50: 3.7 µg/mL and 8.6 µg/mL

## CS(=O)(=O)n1oc(=O)c2ccccc21
Pseudomonas aeruginosa [2]
  Zone of inhibition: 31 mm
L1210 [3]
  ID50: 3.7 µg/mL and 8.6 µg/mL

## O=c1on(CO)c2ccccc12
Enterococcus faecalis [16]
  MIC: 250 µg/mL (≈ 1510 µM)
Staphylococcus aureus [10]
  MIC: 62.5 µg/mL (≈ 378 µM)
Shigella flexneri
  MIC: 15.6 µg/mL (≈ 94.5 µM)
Serratia marcescens
  MIC: 2 µg/mL (≈ 12.1 µM)
Providencia stuartii
  MIC: 31.2 µg/mL (≈ 189 µM)
Proteus vulgaris [11]
  MIC: 3.9 µg/mL (≈ 23.6 µM)
Klebsiella pneumoniae [12]
  MIC: 31.6 µg/mL (≈ 191 µM)
Pseudomonas aeruginosa [13]
  MIC: 7.8 µg/mL (≈ 47.2 µM)
Proteus mirabilis
  MIC: 15.6 µg/mL (≈ 94.5 µM)
Salmonella typhi
  MIC: 7.8 µg/mL (≈ 47.2 µM)
[14]
  MIC: 31.2 µg/mL (≈ 189 µM)
Escherichia coli [15]
  MIC: 15.6 µg/mL (≈ 94.5 µM)

## Oc1onc2ccccc12
Pseudomonas
  Zone of inhibition: 35 mm
Bacillus subtilis
  Zone of inhibition: 22 mm
[1]
  Zone of inhibition: 26 mm
Staphylococcus aureus [17]
  Zone of inhibition: 15 mm
Micrococcus luteus
  Zone of inhibition: 27 mm
Pseudomonas aeruginosa [2]
  Zone of inhibition: 30 mm
L1210 [3]
  ID50: 3.1 µg/mL and 8 µg/mL
Klebsiella pneumoniae [4]
  Zone of inhibition: 26 mm
[5]
  Zone of inhibition: 16 mm
Escherichia coli [6]
  Zone of inhibition: 25 mm
Penicillium oxalicum
  Zone of inhibition: 41 mm
Proteus vulgaris [7]
  Zone of inhibition: 30 mm

## CC(C)C(=O)OCn1oc(=O)c2ccccc21
Pseudomonas
  Zone of inhibition: 33 mm
Bacillus subtilis
  Zone of inhibition: 17 mm
[1]
  Zone of inhibition: 23 mm
Staphylococcus aureus [17]
  Zone of inhibition: 17 mm
Micrococcus luteus
  Zone of inhibition: 22 mm
Pseudomonas aeruginosa [2]
  Zone of inhibition: 22 mm
Klebsiella pneumoniae [4]
  Zone of inhibition: 22 mm
Escherichia coli [6]
  Zone of inhibition: 17 mm
Penicillium oxalicum
  Zone of inhibition: 29 mm
Proteus vulgaris [7]
  Zone of inhibition: 24 mm

## COCn1oc(=O)c2ccccc21
Pseudomonas aeruginosa [8]
  Zone of inhibition: inactive

## Cn1oc(=O)c2ccccc21
Pseudomonas aeruginosa [8]
  Zone of inhibition: inactive

## O=C(COc1ccccc1)OCn1oc(=O)c2ccccc21
Pseudomonas
  Zone of inhibition: 31 mm
Bacillus subtilis
  Zone of inhibition: 20 mm
[1]
  Zone of inhibition: 20 mm
Staphylococcus aureus [17]
  Zone of inhibition: 15 mm
Micrococcus luteus
  Zone of inhibition: 19 mm
Pseudomonas aeruginosa [2]
  Zone of inhibition: 19 mm
Klebsiella pneumoniae [4]
  Zone of inhibition: 22 mm
Escherichia coli [6]
  Zone of inhibition: 18 mm
Penicillium oxalicum
  Zone of inhibition: 24 mm
Proteus vulgaris [7]
  Zone of inhibition: 21 mm

## CC(C)(C)C(=O)OCn1oc(=O)c2ccccc21
Pseudomonas
  Zone of inhibition: 30 mm
Bacillus subtilis
  Zone of inhibition: 18 mm
[1]
  Zone of inhibition: 22 mm
Staphylococcus aureus [17]
  Zone of inhibition: 18 mm
Micrococcus luteus
  Zone of inhibition: 18 mm
Pseudomonas aeruginosa [2]
  Zone of inhibition: 20 mm
Klebsiella pneumoniae [4]
  Zone of inhibition: 21 mm
Escherichia coli [6]
  Zone of inhibition: 17 mm
Penicillium oxalicum
  Zone of inhibition: 31 mm
Proteus vulgaris [7]
  Zone of inhibition: 18 mm

## CC(=O)OCn1oc(=O)c2ccccc21
Pseudomonas
  Zone of inhibition: 32 mm
Staphylococcus aureus [10]
  MIC: > 250 µg/mL
Bacillus subtilis
  Zone of inhibition: 24 mm
[1]
  Zone of inhibition: 22 mm
L1210 [9]
  ID90: 19 µg/mL (≈ 91.7 µM)
Shigella flexneri
  MIC: 62.5 µg/mL (≈ 302 µM)
Serratia marcescens
  MIC: 15.6 µg/mL (≈ 75.3 µM)
Providencia stuartii
  MIC: 125 µg/mL (≈ 603 µM)
Proteus vulgaris [11]
  MIC: 15.6 µg/mL (≈ 75.3 µM)
Staphylococcus aureus [17]
  Zone of inhibition: 15 mm
Klebsiella pneumoniae [12]
  MIC: 62.5 µg/mL (≈ 302 µM)
Proteus mirabilis
  MIC: 62.5 µg/mL (≈ 302 µM)
Micrococcus luteus
  Zone of inhibition: 24 mm
Pseudomonas aeruginosa [2]
  Zone of inhibition: 32 mm
L1210 [3]
  IC50: 5.1 µg/mL (≈ 24.6 µM)
Klebsiella pneumoniae [4]
  Zone of inhibition: 24 mm
Salmonella typhi
  MIC: 62.5 µg/mL (≈ 302 µM)
[14]
  MIC: 62.5 µg/mL (≈ 302 µM)
Escherichia coli [15]
  MIC: 125 µg/mL (≈ 603 µM)
[5]
  Zone of inhibition: 17 mm
Escherichia coli [6]
  Zone of inhibition: 26 mm
Enterococcus faecalis [18]
  MIC: > 250 µg/mL
Penicillium oxalicum
  Zone of inhibition: 43 mm
Proteus vulgaris [7]
  Zone of inhibition: 25 mm

Source: ChEMBL document CHEMBL1122797, “Benzisoxazolones: antimicrobial and antileukemic activity” (1984)
